Results from ChEMBL document CHEMBL1121449, “Synthesis and antineoplastic activity of hydroquinone dialdehydes” (J Med Chem, 1980).

Columns and labels:
Mus musculus [1] = experiment: Tested for mean survival time of Mice bearing Ehrlich carcinoma not surviving 50 days as a percentage at dose of 10 mg/kg; assay type: functional
In short: (§1)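 Female CD-1 mice, Ehrlich ascites carcinoma, 0.1 mL of 10^7 cells/mL given ip. Drug in 0.9% NaCl with 5% ethanol and trace Tween 80, serially diluted with saline. Dosed ip at 0.5 mL once daily for 6 days from 24 h post-implant; saline controls. T/C is the mean survival of treated mice dying before 50 days as % of controls. Survivors are those alive ≥50 days.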

Mus musculus [2] = experiment: Tested for Mice bearing Ehrlich carcinoma surviving at least 50 days out of 10 animal treated at dose of 10 mg/kg; assay type: functional; in short: as §1
Mus musculus [3] = experiment: Tested for number of animal surviving at least 50 days out of 10 animal treated at dose of 2.5 mg/kg; assay type: functional
In short: (§2)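 Female CD-1 mice, Sarcoma 180 ascites, 0.1 mL of 10^7 cells/mL given ip. Drug in 0.9% NaCl, 5% ethanol, Tween 80, serially diluted with saline. Dosed ip at 0.5 mL daily for 6 days from 24 h post-implant; daily dose based on starting mean weight. T/C is the mean survival of treated mice dying before 50 days vs controls. Survivors are those alive ≥50 days out of those treated.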

[4] = Tested for inhibition of growth of sarcoma 180 cells in culture; assay type: functional, cell-based; conditions: Mus musculus
In short: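 Sarcoma 180 cells in suspension in Fischer's medium with 10% horse serum and penicillin/streptomycin, seeded at 10^4 cells/mL. Drug added from 10× stocks in 10% Me2SO/PBS, final 1–100 μM. Control cultures contained 1% Me2SO. Triplicate Coulter counts at 24, 48 and 72 h. IC50 read from a plot of inhibition of cell-number increase at 72 h versus concentration.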

Mus musculus [5] = experiment: Tested for mean survival time of Mice bearing […] 755 not surviving 50 days as a percentage at dose of 10 mg/kg; assay type: functional
In short: (§3)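 Female AKD2F1 mice, adenocarcinoma 755, 0.1 mL of 10^7 cells/mL given ip. Vehicle 0.9% NaCl/5% ethanol/Tween 80, serially diluted with saline. Dosed ip at 0.5 mL once daily for 6 consecutive days starting 24 h post-implant; saline controls. T/C is the mean survival of non-50-day survivors as % of controls. Survivors are those alive ≥50 days.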

Mus musculus [6] = experiment: Tested for mean survival time treated animal not surviving 50 days as a percentage at dose of 2.5 mg/kg; assay type: functional; in short: as §2
Mus musculus [7] = experiment: Tested for mean survival time treated animal not surviving 50 days as a percentage at dose of 10 mg/kg; assay type: functional; in short: as §2
Mus musculus [8] = experiment: Tested for change in body weight of Mice bearing […] 755 from onset to termination at dose of 10 mg/kg; assay type: functional
In short: (§4)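 Adenocarcinoma 755 implanted ip (0.1 mL of 10^7 cells/mL) in female AKD2F1 mice. Daily ip dosing for 6 days beginning 24 h after implantation, vehicle 0.9% NaCl/5% ethanol/Tween 80, lower doses by saline dilution. Control mice received saline. Weight difference between day 0 and day 7 taken as % change and used as a toxicity measure.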

Mus musculus [9] = experiment: Tested for number of animal surviving at least 50 days out of 10 animal treated at dose of 15 mg/kg; assay type: functional; in short: as §2
Mus musculus [10] = experiment: Tested for change in body weight from onset to termination at dose of 5 mg/kg; assay type: functional
In short: (§5)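 Female CD-1 mice inoculated ip with 0.1 mL of 10^7 Sarcoma 180 ascites cells/mL. Drug in 0.9% NaCl with 5% ethanol and Tween 80, serially diluted in saline, given ip once daily for 6 days starting 24 h after implantation. Dose based on mean starting weight. Controls received saline. Weight change recorded from day 0 to day 7, as % change.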

Mus musculus [11] = experiment: Tested for change in body weight from onset to termination at dose of 1.25 mg/kg; assay type: functional; in short: as §5
Mus musculus [12] = experiment: Tested for mean survival time of Mice bearing Ehrlich carcinoma not surviving 50 days as a percentage at dose of 20 mg/kg; assay type: functional; in short: as §1
Mus musculus [13] = experiment: Tested for mean survival time treated animal not surviving 50 days as a percentage at dose of 1.25 mg/kg; assay type: functional; in short: as §2
Mus musculus [14] = experiment: Tested for change in body weight from onset to termination at dose of 15 mg/kg; assay type: functional; in short: as §5
Mus musculus [15] = experiment: Tested for change in body weight of Mice bearing Ehrlich carcinoma from onset to termination at dose of 5 mg/kg; assay type: functional
In short: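 Female CD-1 mice given ip implants of Ehrlich carcinoma (0.1 mL of 10^7 cells/mL). Drug in saline containing 5% ethanol and Tween 80, injected ip once daily for 6 consecutive days from 24 h post-implant. Controls received 0.9% NaCl. % body weight change measured between tumor implantation (day 0) and day 7.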

Mus musculus [16] = experiment: Tested for change in body weight from onset to termination at dose of 20 mg/kg; assay type: functional; in short: as §5
Mus musculus [17] = experiment: Tested for number of animal surviving at least 50 days out of 10 animal treated at dose of 20 mg/kg; assay type: functional; in short: as §2
Mus musculus [18] = experiment: Tested for Mice bearing […] 755 surviving at least 50 days out of 5 animal treated at dose of 20 mg/kg; assay type: functional; in short: as §3
Mus musculus [19] = experiment: Tested for Mice bearing Ehrlich carcinoma surviving at least 50 days out of 10 animal treated at dose of 5 mg/kg; assay type: functional; in short: as §1
Mus musculus [20] = experiment: Tested for mean survival time treated animal not surviving 50 days as a percentage at dose of 20 mg/kg; assay type: functional; in short: as §2
Mus musculus [21] = experiment: Tested for Mice bearing […] 755 surviving at least 50 days out of 5 animal treated at dose of 10 mg/kg; assay type: functional; in short: as §3
Mus musculus [22] = experiment: Tested for change in body weight of Mice bearing […] 755 from onset to termination at dose of 5 mg/kg; assay type: functional; in short: as §4
Mus musculus [23] = experiment: Tested for change in body weight of Mice bearing […] 755 from onset to termination at dose of 20 mg/kg; assay type: functional; in short: as §4
Mus musculus [24] = experiment: Tested for Mice bearing Ehrlich carcinoma surviving at least 50 days out of 10 animal treated at dose of 20 mg/kg; assay type: functional; in short: as §1
Mus musculus [25] = experiment: Tested for number of animal surviving at least 50 days out of 25 animal treated at dose of 15 mg/kg
Mus musculus [26] = experiment: (§6) Tested for change in body weight from onset to termination at dose of 10 mg/kg; assay type: functional
In short: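 Tumor-bearing mice were dosed ip once daily for 6 consecutive days from 24 h after ip tumor implantation; saline controls. Each group was weighed on day 7, the day after the last injection, and the change from the implantation day (day 0) was expressed as % body-weight change, used as a toxicity measure.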

Mus musculus [27] = experiment: Tested for Mice bearing […] 755 surviving at least 50 days out of 5 animal treated at dose of 5 mg/kg; assay type: functional; in short: as §3
Mus musculus [28] = experiment: Tested for number of animal surviving at least 50 days out of 5 animal treated at dose of 5 mg/kg
Mus musculus [29] = experiment: Tested for mean survival time treated animal not surviving 50 days as a percentage at dose of 5 mg/kg; assay type: functional; in short: as §2
Mus musculus [30] = experiment: Tested for mean survival time treated animal not surviving 50 days as a percentage at dose of 15 mg/kg; assay type: functional; in short: as §2
Mus musculus [31] = experiment: Tested for mean survival time of Mice bearing […] 755 not surviving 50 days as a percentage at dose of 5 mg/kg; assay type: functional; in short: as §3
Mus musculus [32] = experiment: Tested for mean survival time of Mice bearing Ehrlich carcinoma not surviving 50 days as a percentage at dose of 5 mg/kg; assay type: functional; in short: as §1
Mus musculus [33] = experiment: Tested for change in body weight from onset to termination at dose of 2.5 mg/kg; assay type: functional; in short: as §5
Mus musculus [34] = experiment: Tested for mean survival time of Mice bearing […] 755 not surviving 50 days as a percentage at dose of 20 mg/kg; assay type: functional; in short: as §3
Mus musculus [35] = experiment: Tested for number of animal surviving at least 50 days out of 10 animal treated at dose of 10 mg/kg; assay type: functional; in short: as §2
Mus musculus [36] = experiment: as §6; assay type: functional; in short: as §5; remark: listed apart in the source
Mus musculus [37] = experiment: Tested for number of animal surviving at least 50 days out of 10 animal treated at dose of 5 mg/kg; assay type: functional; in short: as §2
Mus musculus [38] = experiment: Tested for number of animal surviving at least 50 days out of 30 animals treated at dose of 10 mg/kg; assay type: functional; in short: as §2
Mus musculus [39] = experiment: Tested for number of animal surviving at least 50 days out of 30 animals treated at dose of 5 mg/kg; assay type: functional; in short: as §2
Mus musculus [40] = experiment: Tested for number of animal surviving at least 50 days out of 10 animals treated at dose of 2.5 mg/kg; assay type: functional; in short: as §2
Mus musculus [41] = experiment: Tested for number of animal surviving at least 50 days out of 10 animals treated at dose of 20 mg/kg; assay type: functional; in short: as §2
Mus musculus [42] = experiment: Tested for number of animal surviving at least 50 days out of 15 animals treated at dose of 15 mg/kg; assay type: functional; in short: as §2

Row | SMILES | Activity (Mus musculus [1]) [%] | Survivors (Mus musculus [2]) | IC50 [4] [µM] | Mean survival time, treated vs control (T/C) (Mus musculus [6]) [%] | Activity (Mus musculus [7]) [%] | Activity (Mus musculus [8]) [%] | Activity (Mus musculus [10]) [%] | Activity (Mus musculus [12]) [%] | Activity (Mus musculus [14]) [%] | Activity (Mus musculus [15]) [%] | Activity (Mus musculus [16]) [%] | Survivors (Mus musculus [17]) | Survivors (Mus musculus [18]) | Survivors (Mus musculus [19]) | Activity (Mus musculus [20]) [%] | Survivors (Mus musculus [21]) | Activity (Mus musculus [22]) [%] | Activity (Mus musculus [23]) [%] | Survivors (Mus musculus [24]) | Activity (Mus musculus [29]) [%] | other results
1 | CCCc1c(O)c(C=O)c(C=O)c(O)c1CCC | 202 | 4 | 29 | 138 | 178 | -15 | 9 | 166 | 2 | 5 | -3 | 0 | 3 | 0 | 150 | 4 | -16 | -15 | 1 | 205 | Survivors (Mus musculus [3]): 0; Activity (Mus musculus [5]): 22%; Survivors (Mus musculus [9]): 0; Activity (Mus musculus [11]): 10%; Activity (Mus musculus [13]): 88%; Survivors (Mus musculus [25]): 2; Activity (Mus musculus [26]): -1%; Survivors (Mus musculus [27]): 4; Survivors (Mus musculus [28]): 4; Activity (Mus musculus [30]): 171%; Activity (Mus musculus [31]): 16%; Activity (Mus musculus [32]): 154%; Activity (Mus musculus [33]): 9%; Activity (Mus musculus [34]): 35%
2 | COc1c(C)c(C)c(OC)c(C=O)c1C=O | – | – | 97 | – | 96 | – | 15 | – | – | – | 11 | 0 | – | – | 103 | – | – | – | – | 81 | Survivors (Mus musculus [35]): 0; Activity (Mus musculus [36]): 15%; Survivors (Mus musculus [37]): 0
3 | Cc1c(C)c(O)c(C=O)c(C=O)c1O | 125 | 2 | 26 | 128 | 195 | -13 | 6 | 127 | -3 | 21 | -4 | – | 2 | 0 | 91 | 5 | -2 | -11 | 3 | 182 | Survivors (Mus musculus [38]): 3; Survivors (Mus musculus [39]): 3; Survivors (Mus musculus [40]): 0; Survivors (Mus musculus [41]): 0; Activity (Mus musculus [36]): 1%; Survivors (Mus musculus [42]): 0; Survivors (Mus musculus [27]): 4; Activity (Mus musculus [30]): 148%; Activity (Mus musculus [31]): 27%; Activity (Mus musculus [32]): 120%; Activity (Mus musculus [33]): 23%; Activity (Mus musculus [34]): 138%
4 | COc1c(C)c(C)c(O)c(C=O)c1C=O | – | – | 37 | – | – | – | – | – | – | – | – | – | – | – | – | – | – | – | – | – | –
